# Experimental data: ChEMBL document CHEMBL4428106, “Synthesis, biological evaluation and molecular docking study of N-arylbenzo[d]oxazol-2-amines as potential α-glucosidase inhibitors” (Bioorg Med Chem, 2016)
# Test system: Saccharomyces cerevisiae
# Assay: Potency index, ratio of acarbose IC50 to compound IC50 for baker's yeast alpha-glucosidase
row,SMILES,Ratio IC50
1,c1ccc(Oc2ccc(Nc3nc4ccccc4o3)cc2)cc1,25

# Target: not listed separately
# Assay: Non-competitive inhibition of baker's yeast alpha-glucosidase using p-nitrophenyl-alpha D-glucopyranoside as substrate preincubated for 15 mins followed by substrate addition measured after 30 mins by Lineweaver-Burk plot analysis
# Set-up: species or system Saccharomyces cerevisiae
# Method in brief: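 Kinetics: inhibitor at 0, 10, 20, 30, 40 and 50 μM against p-nitrophenyl α-D-glucopyranoside at 0.25, 0.5, 1 and 2 mM. Inhibition type assigned from Lineweaver-Burk plots (changes in Vmax and Km); Ki estimated from replot of slope versus inhibitor concentration.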
row,SMILES,Ki
1,c1ccc(Oc2ccc(Nc3nc4ccccc4o3)cc2)cc1,31.3 µM

# Target: not listed separately
# Assay: Inhibition of baker's yeast alpha-glucosidase using p-nitrophenyl-alpha D-glucopyranoside as substrate preincubated for 15 mins followed by substrate addition measured after 30 mins by spectrophotometric analysis
# Set-up: species or system Saccharomyces cerevisiae
# Method in brief: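 Enzyme 0.1 U/mL preincubated with test compounds at various concentrations (DMSO, final 5% v/v) in 0.1 M phosphate buffer pH 6.8, 37 C, 15 min; 1.25 mM p-nitrophenyl α-D-glucopyranoside then added, 30 min at 37 C; absorbance read at 405 nm. DMSO-only control; triplicates. % inhibition = (1-∆Asample/∆Acontrol)*100; IC50 = concentration giving 50% inhibition.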
row,SMILES,IC50
1,Clc1ccc(Nc2nc3ccccc3o2)cc1,80.4 µM
2,FC(F)(F)c1cccc(Nc2nc3ccccc3o2)c1,120 µM
3,c1ccc(Nc2nc3ccccc3o2)cc1,> 200 µM
4,CCOc1ccc(Nc2nc3ccccc3o2)cc1,> 200 µM
5,Clc1ccc(Nc2nc3ccccc3o2)c(Cl)c1,44.4 µM
6,Cc1cccc(Nc2nc3ccccc3o2)c1,> 200 µM
7,c1ccc(Oc2ccc(Nc3nc4ccccc4o3)cc2)cc1,32.5 µM
8,Cc1ccc(Nc2nc3ccccc3o2)c(C)c1,> 200 µM
9,CCOc1ccccc1Nc1nc2ccccc2o1,65 µM
10,COc1ccc(Nc2nc3ccccc3o2)cc1,> 200 µM
11,Fc1ccc(Nc2nc3ccccc3o2)cc1,68.4 µM
12,Cc1ccccc1Nc1nc2ccccc2o1,> 200 µM
13,Cc1ccc(Nc2nc3ccccc3o2)cc1,> 200 µM
